# Results reported in ChEMBL document CHEMBL1132730, “Design, synthesis, and discovery of 3-piperazinyl-3,4-dihydro-2(1H)-quinolinone derivatives: a novel series of mixed dopamine D2/D4 receptor antagonists” (Bioorg Med Chem Lett, 2000).
# pKi: −log10 of the molar value.
# What was measured:
# [1] = biological target: T1, Alpha adrenergic receptor 1A and 1B (Rattus norvegicus, UniProt P15823+P43140); test: Binding affinity at Alpha-1 adrenergic receptor in rat brain homogenates by [3H]- prazosin displacement.; format: tissue-based
# T1 sequence (P15823 whole entry): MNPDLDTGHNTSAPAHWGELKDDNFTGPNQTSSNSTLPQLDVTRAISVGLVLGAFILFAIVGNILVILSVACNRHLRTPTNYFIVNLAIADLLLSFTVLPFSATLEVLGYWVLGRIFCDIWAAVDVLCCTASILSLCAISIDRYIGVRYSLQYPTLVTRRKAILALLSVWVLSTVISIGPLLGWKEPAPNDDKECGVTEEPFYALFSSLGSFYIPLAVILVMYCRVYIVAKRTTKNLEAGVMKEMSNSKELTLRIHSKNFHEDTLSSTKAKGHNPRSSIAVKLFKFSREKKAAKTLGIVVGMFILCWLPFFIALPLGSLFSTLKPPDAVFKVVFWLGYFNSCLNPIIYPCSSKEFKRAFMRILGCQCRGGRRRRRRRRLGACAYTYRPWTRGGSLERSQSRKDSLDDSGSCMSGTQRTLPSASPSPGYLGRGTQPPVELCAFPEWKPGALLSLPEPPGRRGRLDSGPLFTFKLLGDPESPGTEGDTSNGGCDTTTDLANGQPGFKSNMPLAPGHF
# T1 sequence (P43140 whole entry): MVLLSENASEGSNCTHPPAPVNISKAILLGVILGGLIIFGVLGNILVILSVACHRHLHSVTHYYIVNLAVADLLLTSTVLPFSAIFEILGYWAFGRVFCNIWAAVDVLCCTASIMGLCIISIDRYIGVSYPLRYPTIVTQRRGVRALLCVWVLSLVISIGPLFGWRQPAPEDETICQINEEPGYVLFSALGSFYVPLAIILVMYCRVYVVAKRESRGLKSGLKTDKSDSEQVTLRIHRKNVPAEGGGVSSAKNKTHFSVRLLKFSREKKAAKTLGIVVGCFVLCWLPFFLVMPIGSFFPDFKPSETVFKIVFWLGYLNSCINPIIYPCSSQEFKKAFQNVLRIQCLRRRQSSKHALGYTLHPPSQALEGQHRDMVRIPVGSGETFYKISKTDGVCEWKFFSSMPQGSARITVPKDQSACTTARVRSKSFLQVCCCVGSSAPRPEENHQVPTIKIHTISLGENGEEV
# D(2) dopamine receptor [2] = biological target: T2, D(2) dopamine receptor (Homo sapiens, UniProt P14416); test: Binding affinity at human Dopamine receptor D2 by [3H]- YM 09151 displacement; Not active.
# T2 sequence (P14416 whole entry): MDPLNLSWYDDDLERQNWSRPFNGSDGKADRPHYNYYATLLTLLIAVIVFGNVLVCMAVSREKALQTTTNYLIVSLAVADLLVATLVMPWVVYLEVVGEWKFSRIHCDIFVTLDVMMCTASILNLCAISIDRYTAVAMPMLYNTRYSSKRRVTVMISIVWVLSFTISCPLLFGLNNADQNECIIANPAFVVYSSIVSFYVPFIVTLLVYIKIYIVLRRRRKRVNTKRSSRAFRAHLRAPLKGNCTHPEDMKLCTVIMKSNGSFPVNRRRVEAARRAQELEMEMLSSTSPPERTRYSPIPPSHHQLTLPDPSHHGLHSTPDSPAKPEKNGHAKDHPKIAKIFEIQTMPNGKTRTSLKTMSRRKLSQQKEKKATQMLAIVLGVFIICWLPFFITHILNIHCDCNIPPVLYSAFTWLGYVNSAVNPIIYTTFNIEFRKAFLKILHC
# Outline: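 Competitive radioligand displacement on cloned human D2 receptor, with [3H]YM 09151 as the displaced ligand.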
# D(4) dopamine receptor [3] = biological target: T3, D(4) dopamine receptor (Homo sapiens, UniProt P21917); test: Binding affinity at human Dopamine receptor D4 by [3H]- YM 09151 displacement; Not active.
# T3 sequence (P21917 whole entry): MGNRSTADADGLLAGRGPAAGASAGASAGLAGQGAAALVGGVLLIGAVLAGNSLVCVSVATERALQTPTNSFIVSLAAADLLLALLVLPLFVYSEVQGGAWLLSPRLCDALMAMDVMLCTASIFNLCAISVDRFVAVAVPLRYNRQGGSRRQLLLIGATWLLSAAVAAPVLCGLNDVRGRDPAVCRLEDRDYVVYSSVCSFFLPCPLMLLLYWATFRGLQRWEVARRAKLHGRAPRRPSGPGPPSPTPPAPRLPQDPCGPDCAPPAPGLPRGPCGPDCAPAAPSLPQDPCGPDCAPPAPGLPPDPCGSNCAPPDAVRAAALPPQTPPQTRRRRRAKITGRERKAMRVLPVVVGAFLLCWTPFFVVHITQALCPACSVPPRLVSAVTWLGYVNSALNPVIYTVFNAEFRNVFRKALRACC
# D(4) dopamine receptor [4] = biological target: T3, D(4) dopamine receptor; test: Binding affinity at human Dopamine receptor D4 by [3H]- YM 09151 displacement.
# D(2) dopamine receptor [5] = biological target: T2, D(2) dopamine receptor
structure (smiles),measurement,setting,value
Clc1ccc(N2CCN(C[C@H]3C[C@@H]3c3ccccc3)CC2)c(Cl)c1,Ki,[1],0.322 µM
CCOC(=O)C1(N2CCN(Cc3ccc(Cl)cc3)CC2)Cc2ccccc2NC1=O (stereo unspecified),Ki,D(2) dopamine receptor [2],Not Active
same,Ki,D(4) dopamine receptor [3],Not Active
CCN1C(=O)C(N2CCN(Cc3ccc(C)cc3)CC2)CCc2ccccc21 (stereo unspecified),Ki,[1],0.815 µM
same,pKi,D(4) dopamine receptor [4],5.53
same,pKi,D(2) dopamine receptor [5],< 6.00
Cc1ccc(CN2CCN(C3(C)C(=O)N(C)c4ccccc43)CC2)cc1 (stereo unspecified),Ki,[1],> 10 µM
same,pKi,D(4) dopamine receptor [4],< 6.00
same,pKi,D(2) dopamine receptor [5],< 6.00
CN(C(=O)CN1CCN(Cc2ccc(Cl)cc2)CC1)c1ccccc1,Ki,[1],> 10 µM
same,pKi,D(4) dopamine receptor [4],7.23
same,pKi,D(2) dopamine receptor [5],< 6.00
CCN1C(=O)C(CC)(N2CCN(Cc3ccc(Cl)cc3)CC2)c2ccccc21 (stereo unspecified),Ki,[1],> 10 µM
same,pKi,D(4) dopamine receptor [4],5.15
same,pKi,D(2) dopamine receptor [5],< 6.00
CCN1C(=O)C(CC)(N2CCN(Cc3ccc(C)cc3)CC2)c2ccccc21 (stereo unspecified),Ki,[1],> 10 µM
same,pKi,D(4) dopamine receptor [4],< 6.00
same,pKi,D(2) dopamine receptor [5],< 6.00
Cc1ccc(CN2CCN(C3CCc4ccccc4N(C)C3=O)CC2)cc1 (stereo unspecified),Ki,[1],2.038 µM
same,pKi,D(4) dopamine receptor [4],5.36
same,pKi,D(2) dopamine receptor [5],< 6.00
CN1C(=O)C(N2CCN(Cc3ccc(Cl)cc3)CC2)Cc2ccccc21 (stereo unspecified),Ki,[1],2.003 µM
same,pKi,D(4) dopamine receptor [4],8.40
same,pKi,D(2) dopamine receptor [5],6.88
O=C1Nc2ccccc2C1N1CCN(Cc2ccc(Cl)cc2)CC1 (stereo unspecified),Ki,[1],> 10 µM
same,pKi,D(4) dopamine receptor [4],< 6.00
same,pKi,D(2) dopamine receptor [5],< 6.00
CCOC(=O)C(Cc1ccccc1[N+](=O)[O-])(C(=O)OCC)N1CCN(Cc2ccc(Cl)cc2)CC1,Ki,D(2) dopamine receptor [2],Not Active
same,Ki,D(4) dopamine receptor [3],Not Active
CN1C(=O)C(N2CCN(Cc3ccc(Cl)cc3)CC2)CCc2ccccc21 (stereo unspecified),Ki,[1],2.878 µM
same,pKi,D(4) dopamine receptor [4],5.61
same,pKi,D(2) dopamine receptor [5],5.13
CCOC(=O)C(C(=O)OCC)N1CCN(Cc2ccc(Cl)cc2)CC1,Ki,D(2) dopamine receptor [2],Not Active
same,Ki,D(4) dopamine receptor [3],Not Active
CCOC(=O)C(Cc1ccccc1N)(C(=O)OCC)N1CCN(Cc2ccc(Cl)cc2)CC1,Ki,D(2) dopamine receptor [2],Not Active
same,Ki,D(4) dopamine receptor [3],Not Active
Fc1ccc(OC[C@@H]2CC[C@H]3CN(c4ncc(F)cn4)CCN3C2)cc1,Ki,D(2) dopamine receptor [2],Not Active
same,Ki,D(4) dopamine receptor [3],Not Active
O=C1Nc2ccccc2CCC1I (stereo unspecified),Ki,D(2) dopamine receptor [2],Not Active
same,Ki,D(4) dopamine receptor [3],Not Active
Cc1ccc(CN2CCN(C3CCc4ccccc4NC3=O)CC2)cc1 (stereo unspecified),Ki,[1],3.12 µM
same,pKi,D(4) dopamine receptor [4],< 6.00
same,pKi,D(2) dopamine receptor [5],< 6.00
O=C1Nc2ccccc2CCC1N1CCN(Cc2ccc(Cl)cc2)CC1 (stereo unspecified),Ki,[1],9.591 µM
same,pKi,D(4) dopamine receptor [4],< 6.00
same,pKi,D(2) dopamine receptor [5],< 6.00
Clc1ccc(CN2CCNCC2)cc1,Ki,D(2) dopamine receptor [2],Not Active
same,Ki,D(4) dopamine receptor [3],Not Active
O=C1Nc2ccccc2CC1N1CCN(Cc2ccc(Cl)cc2)CC1 (stereo unspecified),Ki,[1],2.003 µM
same,pKi,D(4) dopamine receptor [4],7.00
same,pKi,D(2) dopamine receptor [5],5.86
CCN1C(=O)C(N2CCN(Cc3ccc(Cl)cc3)CC2)CCc2ccccc21 (stereo unspecified),Ki,[1],2.678 µM
same,pKi,D(4) dopamine receptor [4],5.82
same,pKi,D(2) dopamine receptor [5],< 6.00
O=C1Nc2ccccc2C1Cl (stereo unspecified),Ki,D(2) dopamine receptor [2],Not Active
same,Ki,D(4) dopamine receptor [3],Not Active
CN1C(=O)C(C)(N2CCN(Cc3ccc(Cl)cc3)CC2)c2ccccc21 (stereo unspecified),Ki,[1],> 10 µM
same,pKi,D(4) dopamine receptor [4],< 6.00
same,pKi,D(2) dopamine receptor [5],< 6.00
Cc1ccc(CN2CCN(C3C(=O)Nc4ccccc43)CC2)cc1 (stereo unspecified),Ki,[1],> 10 µM
same,pKi,D(4) dopamine receptor [4],< 6.00
same,pKi,D(2) dopamine receptor [5],< 6.00
CCN1C(=O)C(N2CCN(Cc3ccc(Cl)cc3)CC2)Cc2ccccc21 (stereo unspecified),Ki,[1],1.265 µM
same,pKi,D(4) dopamine receptor [4],8.40
same,pKi,D(2) dopamine receptor [5],7.68
Cc1cnc(N2CCN(Cc3c[nH]c(-c4ccccc4)n3)CC2)nc1,Ki,D(2) dopamine receptor [2],Not Active
same,Ki,D(4) dopamine receptor [3],Not Active
Clc1ccc(N2CCN(Cc3c[nH]c4ncccc34)CC2)cc1 [L-745870],Ki,D(2) dopamine receptor [2],Not Active
same,Ki,D(4) dopamine receptor [3],Not Active
NS(=O)(=O)c1ccc(N2CCN(CC[C@@H]3OCCc4ccccc43)CC2)cc1 [SONEPIPRAZOLE],Ki,D(2) dopamine receptor [2],Not Active
same,Ki,D(4) dopamine receptor [3],Not Active
